The text below walks through data of ChEMBL document CHEMBL4765355, “Synthesis of adenine dinucleosides SAM analogs as specific inhibitors of SARS-CoV nsp14 RNA cap guanine-N7-methyltransferase” (Eur J Med Chem, 2020).

For data set [1], the system named is Severe acute respiratory syndrome-related coronavirus. The data set is described as follows: Inhibition of N7-MTase activity of N-terminal His6-tagged SARS-CoV nsp14 expressed in Escherichia coli using GpppAC4 and [3H]SAM as substrate at 50 uM preincubated with enzyme followed by substrate addition and measured after 30 mins by filter binding assay. The method in brief:
(§1)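 Filter binding assay in 40 mM Tris-HCl pH 8.0, 1 mM DTT, 1 mM MgCl2, 2 µM SAM, 0.1 µM 3H-SAM and 0.7 µM GpppAC4 RNA. Enzyme is nsp14 (50 nM), hRNMT (50 nM) or vaccinia D1–D12 (41 U). Compound is at 50 µM with 5% final DMSO. Reactions run 30 min at 30 °C, are stopped by ice-cold water dilution, and 3H on DEAE filters is counted. Percent inhibition is relative to a 5% DMSO control, mean of three experiments.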

Data set [2] concerns Orthopoxvirus vaccinia. The data set is described as follows: Inhibition of N7-MTase activity of Vaccinia virus mRNA capping enzyme D1/D12 complex using GpppAC4 and [3H]SAM as substrate at 50 uM preincubated with enzyme followed by substrate addition and measured after 30 mins by filter binding assay. An outline of the steps:
as §1

The target in data set [3] is RNA-N7 MTase (mRNA cap guanine-N(7) methyltransferase) (Homo sapiens, UniProt O43148). The data set is described as follows: Inhibition of N-terminal His6-tagged human RNA-N7 MTase expressed in Escherichia coli using GpppAC4 and [3H]SAM as substrate at 50 uM preincubated with enzyme followed by substrate addition and measured after 30 mins by filter binding assay. The settings on record: probe GpppAC4 and [3H]SAM. The method in brief: as §1

Data set [4] is described as follows: Inhibition of N7-MTase activity of N-terminal His6-tagged SARS-CoV nsp14 expressed in Escherichia coli using GpppAC4 and [3H]SAM as substrate preincubated with enzyme followed by substrate addition and measured after 30 mins by filter binding assay. Set-up: species or system Severe acute respiratory syndrome-related coronavirus. The method in brief: (§2)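 Dose-response filter binding assay with nsp14 or hRNMT (each 50 nM) pre-incubated with increasing compound concentrations (5% final DMSO). Then 0.7 µM GpppAC4, 2 µM SAM and 0.1 µM 3H-SAM are added in Tris pH 8.0/DTT/MgCl2, 30 min at 30 °C. IC50 is taken from a Hill slope fit, mean of three independent experiments.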

The target in data set [5] is mRNA cap guanine-N(7) methyltransferase (Homo sapiens, UniProt O43148). The data set is described as follows: Inhibition of N-terminal His6-tagged human RNA-N7 MTase expressed in Escherichia coli using GpppAC4 and [3H]SAM as substrate preincubated with enzyme followed by substrate addition and measured after 30 mins by filter binding assay. An outline of the steps:
as §2

In data set [6] the test system is Severe acute respiratory syndrome-related coronavirus. The data set is described as follows: Binding affinity to SARS-CoV nsp14 assessed as increase in melting temperature at 1 mM at pH 7.5 by differential scanning fluorimetry. An outline of the steps:
(§3)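 Purified SARS-CoV nsp14 (5 µM) in 20 mM HEPES pH 7.5, 150 mM NaCl and 1X SYPRO orange, with 1 mM compound (DMSO stock; SAM and sinefungin from water). Protein is mixed with compound before dye is added. Fluorescence is read from 20 to 95 °C at 0.2 °C/min. Tm comes from curve fitting, and ΔTm is taken against a 5% DMSO control.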
A general note: DSF heats the sample and reads unfolding from a dye or from intrinsic fluorescence.

Data set [7] has the same test system. The data set is described as follows: Binding affinity to SARS-CoV nsp14 assessed as melting temperature at 1 mM at pH 7.5 by differential scanning fluorimetry. The method in brief:
as §3

Data set [8] in a line: Binding affinity to SARS-CoV nsp14 by TSA based analysis. Further details: species or system Severe acute respiratory syndrome-related coronavirus. The method in brief:
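Thermal shift assay with nsp14 (5 µM) in HEPES pH 7.5/NaCl/SYPRO orange, using increasing compound concentrations and a 20–95 °C ramp. Apparent KD is obtained by nonlinear regression with a one-site specific binding Hill slope equation.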

The subject of data set [9] is Severe acute respiratory syndrome-related coronavirus. The data set is described as follows: Inhibition of 2'-O-MTase activity of SARS-CoV nsp10/16 complex at 200 uM.
Data set [10] has as its system Zika virus. The data set is described as follows: Inhibition of 2'-O-methyltransferase in Zika virus at 200 uM.
For data set [11], the system named is West Nile virus. The data set is described as follows: Inhibition of 2'-O-methyltransferase in West-Nile virus at 200 uM.
The subject of data set [12] is Dengue virus. The data set is described as follows: Inhibition of 2'-O-methyltransferase in Dengue virus at 200 uM.
Data set [13] relates to Orthopoxvirus vaccinia. The data set is described as follows: Inhibition of 2'-O-methyltransferase activity of Vaccinia virus VP39 at 200 uM.

Structures are written as SMILES. Calls of active or inactive are those of the source. The rule behind the calls is not given here.

RNA-N7 MTase (mRNA cap guanine-N(7) methyltransferase), sequence (O43148 whole entry): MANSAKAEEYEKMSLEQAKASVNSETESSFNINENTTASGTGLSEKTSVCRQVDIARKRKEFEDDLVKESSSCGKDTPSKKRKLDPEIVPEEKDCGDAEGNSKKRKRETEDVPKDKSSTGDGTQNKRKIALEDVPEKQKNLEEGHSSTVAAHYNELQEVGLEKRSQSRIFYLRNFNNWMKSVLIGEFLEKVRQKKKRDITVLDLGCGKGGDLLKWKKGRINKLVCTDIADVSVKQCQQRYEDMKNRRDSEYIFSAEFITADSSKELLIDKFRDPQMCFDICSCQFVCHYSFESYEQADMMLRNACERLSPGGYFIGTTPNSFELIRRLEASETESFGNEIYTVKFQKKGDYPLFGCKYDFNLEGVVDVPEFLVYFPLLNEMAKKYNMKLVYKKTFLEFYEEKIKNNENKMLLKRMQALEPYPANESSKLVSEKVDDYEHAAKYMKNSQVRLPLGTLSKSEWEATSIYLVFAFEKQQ
mRNA cap guanine-N(7) methyltransferase, sequence (O43148 whole entry): as above

For the compound `Nc1ncnc2c1ncn2[C@@H]1OC(CN(CCO[C@@H]2[C@H](O)C(CO)O[C@H]2n2cnc3c(N)ncnc32)S(=O)(=O)c2ccc(Cl)c([N+](=O)[O-])c2)[C@@H](O)[C@H]1O` (single isomer, unassigned), the values for the inhibition in data set [1] and in data set [2] were 97.2% and 2.8%, respectively. Moreover, in data set [3], the inhibition – broadly, how much of the control response was suppressed – at 0.5 h, 50 µM was 33.9%. Also, the half-maximal inhibitory concentration (IC50) (commonly the midpoint of a concentration-inhibition curve) in data set [4] came to 0.6 µM; in data set [5], 247 µM. Further, the thermal shift (ΔTm) (usually the shift of the melting midpoint relative to a reference) in data set [6] amounted to 10.8 °C. For the same compound, in [7], the Tm is > 40 °C. In addition, the Kd (as a rule, the concentration at which binding is half-saturated) in [8] came out at 1.3 µM. Moreover, the inhibition result in [9], in data set [10], in [11], in [12] and in [13] was “inactive” throughout.
`Nc1ncnc2c1ncn2[C@@H]1OC(CN(CCO[C@@H]2[C@H](O)C(CO)O[C@H]2n2cnc3c(N)ncnc32)S(=O)(=O)c2ccc(C(F)(F)F)cc2[N+](=O)[O-])[C@@H](O)[C@H]1O` (single isomer, unassigned): the inhibition in [1] was determined as 94.6%; in data set [2] it was 10.1%. The compound further showed an inhibition at 0.5 h, 50 µM in data set [3] of 23.3%. For the same compound, the IC50 in [4] is 5.7 µM; in data set [5], 276 µM. Further, the ΔTm in [6] stood at 4.6 °C. The Tm in data set [7] was > 40 °C. Moreover, the inhibition entry in data set [9], in data set [10], in data set [11], in data set [12] and in data set [13] was “inactive” each time.
`Nc1ncnc2c1ncn2[C@@H]1OC(CN(CCO[C@@H]2[C@H](O)C(CO)O[C@H]2n2cnc3c(N)ncnc32)S(=O)(=O)c2ccc([N+](=O)[O-])cc2)[C@@H](O)[C@H]1O` (single isomer, unassigned): the values for the inhibition in data set [1] and in [2] were 88.6% and 49.8%, respectively. The compound further yielded an inhibition at 0.5 h, 50 µM in data set [3] of 66%. In addition, the IC50 is 2.6 µM in [4] and > 500 µM in data set [5]. Further, in data set [6], the ΔTm was 4.6 °C. Further, in data set [7], the Tm was > 40 °C. Besides, the inhibition entry in data set [9], in data set [10], in data set [11], in [12] and in [13] was “inactive” in each case.
For the compound `COc1cc([N+](=O)[O-])ccc1S(=O)(=O)N(CCO[C@@H]1[C@H](O)C(CO)O[C@H]1n1cnc2c(N)ncnc21)CC1O[C@@H](n2cnc3c(N)ncnc32)[C@H](O)[C@@H]1O` (single isomer, unassigned), the inhibition in data set [1] was found to be 47.6%; in data set [2] it was 5.3%. In addition, the inhibition at 0.5 h, 50 µM in data set [3] was found to be 44.2%. The IC50 in data set [4] came out at 70.4 µM; in data set [5] it was 169 µM. For the same compound, the ΔTm in [6] is 4.6 °C. Moreover, the Tm in data set [7] is > 40 °C. Further, the inhibition entry in data set [9], in data set [10], in [11], in data set [12] and in data set [13] was “inactive” throughout.
As for `Nc1ncnc2c1ncn2[C@@H]1OC(CN(CCCc2ccccc2)CCO[C@@H]2[C@H](O)C(CO)O[C@H]2n2cnc3c(N)ncnc32)[C@@H](O)[C@H]1O` (single isomer, unassigned), the figures for the inhibition in data set [1] and in data set [2] were 38.4% and 11.6%, respectively. In [3], this compound came in with an inhibition at 0.5 h, 50 µM of 23.1%. Besides, the results for the IC50 in data set [4] and in [5] were 55.5 µM and > 500 µM, respectively. Moreover, in data set [6], the ΔTm turned out to be 4.6 °C. The Tm in [7] is > 40 °C. Moreover, the inhibition result in data set [9], in data set [10], in data set [11], in [12] and in [13] was “inactive” each time.
